Laboratory results: ChEMBL document CHEMBL2434895, “Design and application of a rigid quinazolone scaffold based on two-face Bim α-helix mimicking” (Eur J Med Chem, 2013)

What was measured:
[1] = molecular target: Apoptosis regulator Bcl-2 (Homo sapiens, UniProt P10415); assay: Displacement of FAM-Bid BH3 peptide from recombinant Bcl-2 (unknown origin) expressed in Escherichia coli BL21 after 10 mins by fluorescence polarization assay
[2] = molecular target: Induced myeloid leukemia cell differentiation protein Mcl-1 (Homo sapiens, UniProt Q07820); assay: Displacement of FAM-Bid BH3 peptide from recombinant Mcl-1 (unknown origin) expressed in Escherichia coli BL21 after 10 mins by fluorescence polarization assay
Method in brief: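 Mcl-1 FP competition: 55 nM protein with 20 nM FAM-Bid BH3 peptide in 25 mM Tris pH 8.0, 150 mM NaCl, 2 min preincubation. Compounds added as serial dilutions from 10 mM DMSO stock, 10 min incubation, polarization measured. Tracer Kd 13 nM. Ki derived by Wang FP-assay equation.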

Induced myeloid leukemia cell differentiation protein Mcl-1, sequence (Q07820 whole entry): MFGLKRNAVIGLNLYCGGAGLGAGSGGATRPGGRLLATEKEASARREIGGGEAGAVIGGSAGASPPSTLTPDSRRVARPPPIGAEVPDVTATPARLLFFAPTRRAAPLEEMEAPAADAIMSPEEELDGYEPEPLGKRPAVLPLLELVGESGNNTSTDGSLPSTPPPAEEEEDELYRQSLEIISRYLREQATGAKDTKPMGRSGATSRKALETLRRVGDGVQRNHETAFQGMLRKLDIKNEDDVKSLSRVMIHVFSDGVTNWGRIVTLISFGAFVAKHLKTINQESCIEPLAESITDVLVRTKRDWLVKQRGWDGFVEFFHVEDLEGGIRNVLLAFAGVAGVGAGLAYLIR
Apoptosis regulator Bcl-2, sequence (P10415 whole entry): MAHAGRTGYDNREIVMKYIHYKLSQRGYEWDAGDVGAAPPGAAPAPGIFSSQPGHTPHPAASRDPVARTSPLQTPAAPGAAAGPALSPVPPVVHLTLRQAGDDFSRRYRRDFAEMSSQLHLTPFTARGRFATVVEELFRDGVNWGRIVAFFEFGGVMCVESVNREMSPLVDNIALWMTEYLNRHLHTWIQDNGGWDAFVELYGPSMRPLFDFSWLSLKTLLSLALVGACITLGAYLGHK

Row | Compound | Ki [1] | Ki [2]
1 | CCCCNC(=O)c1cc(O)c(O)c(O)c1NC(=O)c1ccccc1 | 1920 nM | 1980 nM
2 | O=c1c2cc(O)c(O)c(O)c2nc(-c2ccccc2)n1Cc1ccccc1 | 959 nM | 1210 nM
3 | O=C1c2ccccc2C(=O)c2c1cc(O)c(O)c2O | 1320 nM | 1210 nM
4 | CC(C)c1ccc(O)c(Cn2c(-c3ccccc3)nc3c(O)c(O)c(O)cc3c2=O)c1 | 1110 nM | 609 nM
5 | O=C(Nc1c(C(=O)NCc2ccccc2)cc(O)c(O)c1O)c1ccccc1 | 1320 nM | 2820 nM
6 | Cc1ccc(O)c(Cn2c(-c3ccccc3)nc3c(O)c(O)c(O)cc3c2=O)c1 | 179 nM | 123 nM
7 | O=C(Nc1c(C(=O)NCCCc2ccccc2)cc(O)c(O)c1O)c1ccccc1 | 8040 nM | 3240 nM
8 | O=c1[nH]cnc2c(O)c(O)c(O)cc12 | 9280 nM | 5980 nM
